# Source: ChEMBL document CHEMBL1157314, “Antibacterial, partially acetylated oligorhamnosides from Cleistopholis patens” (2006)
# Calls of active or inactive are those of the source. No cut-off for these calls is given here.
# What was measured:
# Format in all cases: functional
# [1] = system: Staphylococcus haemolyticus; test: Antibacterial activity against oxacillin-resistant Staphylococcus haemolyticus 107-1240C isolate after 24 hrs by broth microdilution method
# In short: (§1)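 Broth microdilution following NCCLS M7-A6 (2003), with inoculum at the recommended densities. Isolates were placed into panel wells with an autoinoculator and grown in cation-adjusted Mueller-Hinton broth at 35°C in ambient air for overnight to 24 h. Panels were read by eye, and the MIC was taken as no visible growth.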
# Streptococcus pneumoniae [2] = test: Antibacterial activity against penicillin-intermediate resistant Streptococcus pneumoniae ATCC 49619 after 24 hrs by broth microdilution method; conditions: ATCC 49619, 24 h; in short: as §1
# Bacillus sp. [3] = test: Antibacterial activity against erythromycin-resistant Bacillus sp. 32-2406A isolate after 24 hrs by broth microdilution method; conditions: Bacillus sp. (in: firmicutes); in short: as §1
# Streptococcus [4] = test: Antibacterial activity against levofloxacin-resistant beta-haemolytic sStreptococcus 19-756A isolate after 24 hrs by broth microdilution method; in short: as §1
# Corynebacterium jeikeium = test: Antibacterial activity against Corynebacterium jeikeium 15-196A isolate after 24 hrs by broth microdilution method
# In short: (§2)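 Broth microdilution following NCCLS M7-A6 (2003) inocula; isolates transferred aseptically into panel wells with an autoinoculator; cation-adjusted Mueller-Hinton broth; incubated overnight to 24 h at 35°C in ambient air; panels read by eye, MIC taken as lowest concentration with no visible growth.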
# Staphylococcus [5] = test: Antibacterial activity against quinupristin/dalfopristin-resistant coagulase negative Staphylococcus 90-10840A isolate after 24 hrs by broth microdilution method; in short: as §1
# Enterococcus faecalis [6] = test: Antibacterial activity against vancomycin-resistant Enterococcus faecalis 48-22D isolate with vanA phenotype after 24 hrs by broth microdilution method; in short: as §1
# Enterococcus faecalis [7] = test: Antibacterial activity against vancomycin-resistant Enterococcus faecalis 82-876D with vanB phenotype isolate after 24 hrs by broth microdilution method; in short: as §1
# Streptococcus [8] = test: Antibacterial activity against linezolid-resistant viridans group Streptococcus 27-2832A isolate after 24 hrs by broth microdilution method; in short: as §1
# Streptococcus pneumoniae [9] = test: Antibacterial activity against levofloxacin-resistant Streptococcus pneumoniae 2-2784A isolate after 24 hrs by broth microdilution method; in short: as §1
# Streptococcus pneumoniae [10] = test: Antibacterial activity against multidrug resistant Streptococcus pneumoniae 68-2307B isolate after 24 hrs by broth microdilution method; in short: as §1
# Streptococcus [11] = test: Antibacterial activity against erythromycin and clindamycin-resistant beta-haemolytic sStreptococcus 91-526D isolate after 24 hrs by broth microdilution method; in short: as §1
# Bacillus sp. [12] = test: Antibacterial activity against trimethoprim/sulfamethaxazole-resistant Bacillus sp. 67-1057A isolate after 24 hrs by broth microdilution method; conditions: Bacillus sp. (in: firmicutes); in short: as §1
# Pseudomonas aeruginosa = test: Antibacterial activity against sPseudomonas aeruginosa ATCC 27853 after 24 hrs by broth microdilution method; conditions: ATCC 27853, 24 h; in short: as §2
# Streptococcus mitis = test: Antibacterial activity against penicillin-resistant Streptococcus mitis 61-2900C isolate after 24 hrs by broth microdilution method; in short: as §1
# Streptococcus pneumoniae [13] = test: Antibacterial activity against penicillin-resistant Streptococcus pneumoniae 33-50B isolate after 24 hrs by broth microdilution method; in short: as §1
# Enterococcus faecalis [14] = test: Antibacterial activity against gentamycin and streptomycin-resistant Enterococcus faecalis 39-11D isolate after 24 hrs by broth microdilution method; in short: as §1
# Streptococcus pyogenes = test: Antibacterial activity against erythromycin-resistant Streptococcus pyogenes 91-8747 isolate after 24 hrs by broth microdilution method; in short: as §1
# Streptococcus [15] = test: Antibacterial activity against mupirocin-resistant viridans group sStreptococcus 32-2395A isolate after 24 hrs by broth microdilution method; in short: as §1
# Bacillus sp. [16] = test: Antibacterial activity against tetracycline-resistant Bacillus sp. 107-1461D isolate after 24 hrs by broth microdilution method; conditions: Bacillus sp. (in: firmicutes); in short: as §1
# Streptococcus [17] = test: Antibacterial activity against levafloxacin-resistant viridans group Streptococcus 107-6380A isolate after 24 hrs by broth microdilution method; in short: as §1
# Escherichia coli = test: Antibacterial activity against sEscherichia coli ATCC 25922 after 24 hrs by broth microdilution method; conditions: ATCC 25922, 24 h; in short: as §2
# Staphylococcus [18] = test: Antibacterial activity against coagulase negative linezolid-resistant Staphylococcus 82-1645A isolate after 24 hrs by broth microdilution method; in short: as §1
# Enterococcus faecalis [19] = test: Antibacterial activity against linezolid-resistant Enterococcus faecalis 15-5341 isolate after 24 hrs by broth microdilution method; in short: as §1
# Streptococcus [20] = test: Antibacterial activity against erythromycin-resistant and clindamycin-susceptible beta-haemolytic sStreptococcus 109-820D isolate after 24 hrs by broth microdilution method; in short: as §1
# Enterococcus faecalis [21] = test: Antibacterial activity against ampicillin and vancomycin-susceptible Enterococcus faecalis ATCC 29212 after 24 hrs by broth microdilution method; conditions: ATCC 29212, 24 h; in short: as §1
# Streptococcus pneumoniae [22] = test: Antibacterial activity against erythromycin and clindamycin-resistant Streptococcus pneumoniae 4-38B isolate after 24 hrs by broth microdilution method; in short: as §1
# Staphylococcus [23] = test: Antibacterial activity against mupirocin-resistant coagulase negative Staphylococcus 63-18A isolate after 24 hrs by broth microdilution method; in short: as §1
# Streptococcus [24] = test: Antibacterial activity against multidrug-resistant viridans group Streptococcus 58-1602D isolate after 24 hrs by broth microdilution method; in short: as §1
# Streptococcus pneumoniae [25] = test: Antibacterial activity against erythromycin-resistant and clindamycin-susceptible Streptococcus pneumoniae 35-405B isolate after 24 hrs by broth microdilution method; in short: as §1
# Staphylococcus aureus [26] = test: Antibacterial activity against methicillin-resistant Staphylococcus aureus 78-13607A after 24 hrs by broth microdilution method; in short: as §1
# Staphylococcus aureus [27] = test: Antibacterial activity against methicillin-resistant Staphylococcus aureus ATCC 33591 after 24 hrs by broth microdilution method; conditions: for MIC: ATCC 33591, 24 h; in short: as §1
# Staphylococcus aureus [28] = test: Antibacterial activity against oxacillin-resistant Staphylococcus aureus ATCC 33591 after 24 hrs by broth microdilution method; conditions: ATCC 33591, 24 h; in short: as §1
# Staphylococcus aureus [29] = test: Antibacterial activity against linezolid-resistant Staphylococcus aureus 106-12591A isolate after 24 hrs by broth microdilution method; in short: as §1
# Staphylococcus aureus [30] = test: Antibacterial activity against mupirocin-resistant Staphylococcus aureus 4-90A isolate after 24 hrs by broth microdilution method; in short: as §1
# Staphylococcus aureus [31] = test: Antibacterial activity against oxacillin-susceptible Staphylococcus aureus ATCC 29213 after 24 hrs by broth microdilution method; conditions: ATCC 29213, 24 h; in short: as §1
# Enterococcus faecium [32] = test: Antibacterial activity against linezolid-resistant Enterococcus faecium 11-4103A isolate after 24 hrs by broth microdilution method; in short: as §1
# Corynebacterium sp. [33] = test: Antibacterial activity against rifampin-resistant Corynebacterium sp. 58-9161A isolate after 24 hrs by broth microdilution method; in short: as §1
# Corynebacterium sp. [34] = test: Antibacterial activity against doxycyclin-resistant Corynebacterium sp. 105-1513C isolate after 24 hrs by broth microdilution method; in short: as §1
# Enterococcus faecium [35] = test: Antibacterial activity against ampicillin and vancomycin-resistant Enterococcus faecium 24-45A isolate after 24 hrs by broth microdilution method; in short: as §1
# Enterococcus faecium [36] = test: Antibacterial activity against quinupristin/dalfopristin-resistant Enterococcus faecium 65-1208A isolate after 24 hrs by broth microdilution method; in short: as §1
# Corynebacterium sp. [37] = test: Antibacterial activity against streptomycin-resistant Corynebacterium sp. 61-5454A isolate after 24 hrs by broth microdilution method; in short: as §1
# Enterococcus faecium [38] = test: Antibacterial activity against vancomycin-resistant Enterococcus faecium 103-1232D isolate with vanB phenotype after 24 hrs by broth microdilution method; in short: as §1
# Bacillus cereus = test: Antibacterial activity against Bacillus cereus 24-59A isolate after 24 hrs by broth microdilution method
# Staphylococcus aureus [39] = test: Antibacterial activity against quinupristin/dalfopristin-resistant Staphylococcus aureus 300-12053A isolate after 24 hrs by broth microdilution method; in short: as §1
# [40] = system: Staphylococcus epidermidis; test: Antibacterial activity against oxacillin-susceptible Staphylococcus epidermidis isolate 12-1788A isolate after 24 hrs by broth microdilution method
# Enterococcus faecium [41] = test: Antibacterial activity against vancomycin-resistant Enterococcus faecium 15-206A isolate with vanA phenotype after 24 hrs by broth microdilution method; in short: as §1
smiles,measurement,setting,value
CN[C@H](CC(C)C)C(=O)N[C@H]1C(=O)N[C@@H](CC(N)=O)C(=O)N[C@H]2C(=O)N[C@H]3C(=O)N[C@H](C(=O)N[C@H](C(=O)O)c4cc(O)cc(O)c4-c4cc3ccc4O)[C@H](O)c3ccc(c(Cl)c3)Oc3cc2cc(c3O[C@@H]2O[C@H](CO)[C@@H](O)[C@H](O)[C@H]2O[C@H]2C[C@](C)(N)[C@H](O)[C@H](C)O2)Oc2ccc(cc2Cl)[C@H]1O [VANCOMYCIN],MIC,[1],1 µg/mL
same,MIC,Streptococcus pneumoniae [2],1 µg/mL
same,MIC,Bacillus sp. [3],0.5 µg/mL
same,MIC,Streptococcus [4],0.5 µg/mL
same,MIC,Corynebacterium jeikeium,1 µg/mL
same,MIC,Staphylococcus [5],0.5 µg/mL
same,MIC,Enterococcus faecalis [6],0.5 µg/mL
same,MIC,Enterococcus faecalis [7],0.5 µg/mL
same,MIC,Streptococcus [8],0.5 µg/mL
same,MIC,Streptococcus pneumoniae [9],0.5 µg/mL
same,MIC,Streptococcus pneumoniae [10],0.5 µg/mL
same,MIC,Streptococcus [11],0.5 µg/mL
same,MIC,Bacillus sp. [12],0.5 µg/mL
same,MIC,Pseudomonas aeruginosa,1 µg/mL
same,MIC,Streptococcus mitis,1 µg/mL
same,MIC,Streptococcus pneumoniae [13],1 µg/mL
same,MIC,Enterococcus faecalis [14],0.5 µg/mL
same,MIC,Streptococcus pyogenes,1 µg/mL
same,MIC,Streptococcus [15],0.5 µg/mL
same,MIC,Bacillus sp. [16],0.5 µg/mL
same,MIC,Streptococcus [17],0.5 µg/mL
same,MIC,Escherichia coli,1 µg/mL
same,MIC,Staphylococcus [18],0.5 µg/mL
same,MIC,Enterococcus faecalis [19],0.5 µg/mL
same,MIC,Streptococcus [20],0.5 µg/mL
same,MIC,Enterococcus faecalis [21],1 µg/mL
same,MIC,Streptococcus pneumoniae [22],0.5 µg/mL
same,MIC,Staphylococcus [23],0.5 µg/mL
same,MIC,Streptococcus [24],0.5 µg/mL
same,MIC,Streptococcus pneumoniae [25],0.5 µg/mL
CCC[C@@H]1C[C@@H](C(=O)N[C@@H]([C@H]2O[C@H](SC)[C@H](O)[C@@H](O)[C@H]2O)[C@H](C)Cl)N(C)C1 [CLINDAMYCIN],MIC,Staphylococcus aureus [26],0.12 µg/mL
same,MIC,Staphylococcus aureus [27],> 8 µg/mL
CCCCCCCCCCCCO[C@@H]1O[C@@H](C)[C@H](O[C@@H]2O[C@@H](C)[C@H](OC(C)=O)[C@@H](O[C@@H]3O[C@@H](C)[C@H](OC(C)=O)[C@@H](O)[C@H]3OC(C)=O)[C@H]2O)[C@@H](O)[C@H]1O,MIC,[1],4 µg/mL
same,MIC,Streptococcus pneumoniae [2],8 µg/mL
same,MIC,Bacillus sp. [3],2 µg/mL
same,MIC,Streptococcus [4],4 µg/mL
same,MIC,Corynebacterium jeikeium,> 32 µg/mL
same,MIC,Staphylococcus aureus [28],2 µg/mL
same,MIC,Staphylococcus [5],2 µg/mL
same,MIC,Enterococcus faecalis [6],2 µg/mL
same,MIC,Staphylococcus aureus [29],2 µg/mL
same,MIC,Enterococcus faecalis [7],2 µg/mL
same,MIC,Streptococcus [8],4 µg/mL
same,MIC,Staphylococcus aureus [30],2 µg/mL
same,MIC,Staphylococcus aureus [31],2 µg/mL
same,MIC,Streptococcus pneumoniae [9],4 µg/mL
same,MIC,Enterococcus faecium [32],2 µg/mL
same,MIC,Streptococcus pneumoniae [10],4 µg/mL
same,MIC,Streptococcus [11],4 µg/mL
same,MIC,Staphylococcus aureus [26],8 µg/mL
same,MIC,Bacillus sp. [12],2 µg/mL
same,MIC,Pseudomonas aeruginosa,> 32 µg/mL
same,MIC,Streptococcus mitis,8 µg/mL
same,MIC,Streptococcus pneumoniae [13],8 µg/mL
same,MIC,Enterococcus faecalis [14],2 µg/mL
same,MIC,Corynebacterium sp. [33],8 µg/mL
same,MIC,Corynebacterium sp. [34],8 µg/mL
same,MIC,Streptococcus pyogenes,8 µg/mL
same,MIC,Streptococcus [15],4 µg/mL
same,MIC,Enterococcus faecium [35],2 µg/mL
same,MIC,Enterococcus faecium [36],2 µg/mL
same,MIC,Bacillus sp. [16],2 µg/mL
same,MIC,Streptococcus [17],4 µg/mL
same,MIC,Corynebacterium sp. [37],8 µg/mL
same,MIC,Escherichia coli,> 32 µg/mL
same,MIC,Staphylococcus [18],2 µg/mL
same,MIC,Enterococcus faecium [38],2 µg/mL
same,MIC,Bacillus cereus,2 µg/mL
same,MIC,Enterococcus faecalis [19],2 µg/mL
same,MIC,Staphylococcus aureus [39],2 µg/mL
same,MIC,Staphylococcus aureus [27],8 µg/mL
same,MIC,Streptococcus [20],4 µg/mL
same,MIC,Enterococcus faecalis [21],4 µg/mL
same,MIC,Streptococcus pneumoniae [22],4 µg/mL
same,MIC,Staphylococcus [23],2 µg/mL
same,MIC,[40],4 µg/mL
same,MIC,Enterococcus faecium [41],2 µg/mL
same,MIC,Streptococcus [24],4 µg/mL
same,MIC,Streptococcus pneumoniae [25],4 µg/mL
CN(C)[C@@H]1C(O)=C(C(N)=O)C(=O)[C@@]2(O)C(O)=C3C(=O)c4c(O)cccc4[C@@](C)(O)[C@H]3C[C@@H]12 [TETRACYCLINE],MIC,Staphylococcus aureus [26],≤ 16 µg/mL
same,MIC,Staphylococcus aureus [27],> 8 µg/mL
CO[C@H]1/C=C/O[C@@]2(C)Oc3c(C)c(O)c4c(O)c(c(/C=N/N5CCN(C)CC5)c(O)c4c3C2=O)NC(=O)/C(C)=C\C=C\[C@H](C)[C@H](O)[C@@H](C)[C@@H](O)[C@@H](C)[C@H](OC(C)=O)[C@@H]1C [RIFAMPIN],MIC,Staphylococcus aureus [26],≤ 0.25 µg/mL
same,MIC,Staphylococcus aureus [27],≤ 0.25 µg/mL
C/C(=C\C(=O)OCCCCCCCCC(=O)O)C[C@@H]1OC[C@H](C[C@@H]2O[C@H]2[C@@H](C)[C@H](C)O)[C@@H](O)[C@H]1O,Activity,Staphylococcus aureus [26],Active
same,Activity,Staphylococcus aureus [27],Active
